Reference: article PMC9056854 (RSC Advances, 2020)

Assay: Thermal denaturation study
Assay type: physicochemical
Conditions: 3 μM duplex, 10 mM sodium phosphate (pH 7.0), 100 mM NaCl; relative to siRNA 1
How it was run: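 UV melting of duplexes at 3 μM in 10 mM sodium phosphate (pH 7.0) with 100 mM NaCl, heated at 0.5 °C min−1. ΔTm is the Tm of the peptide-conjugated duplex minus the Tm of the unmodified duplex.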

Q: For “5′-GGCCUUUCACUACUCCUACTTR^E-R8G7-3′ [siRNA 2]”, which “ΔTm [Tm(siRNAmod) − Tm(siRNAunmod)]” value is on record?
A: +0.9 °C

Q: With “5′-GGCCUUUCACUACUCCUACTTR^E-R8A7-3′ [siRNA 3]” as the substance, how does the “ΔTm [Tm(siRNAmod) − Tm(siRNAunmod)]” value read?
A: +0.5 °C
